Results reported in ChEMBL document CHEMBL1156503, “Long-acting kappa opioid antagonists disrupt receptor signaling and produce noncompetitive effects by activating c-Jun N-terminal kinase” (J Biol Chem, 2007).
Calls of active or inactive are those of the source.

Key:
[1] = tested on: Mus musculus; experiment: Effect on U50488-induced analgesic activity in C57BL/6 mouse assessed as tail withdrawal latency at 10 mg/kg, ip; format: functional, organism-based; set-up: dose 10 mg/kg
Outline: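 Male mice, 20–30 g, 8–12 weeks old, got a single ip injection in saline (control: saline). At set times from 24 h to 28 days afterward, they were challenged with U50,488 15 mg/kg ip. Tail-withdrawal latency from 52 ± 1 °C water was read 30 min later, with a 15 s cut-off. Groups were compared with saline by one-way ANOVA and Bonferroni.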

[2] = target: T1, c-Jun N-terminal kinase, JNK (Homo sapiens, UniProt P45983+P53779+P45984); experiment: Increase of JNK phosphorylation in U50488 treated HEK293 cells expressing GFP tagged kappa opioid receptor; format: cell-based
Outline: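 KOR-GFP HEK293 cells under G418, serum-starved 18 h, then concentration series for 1 h at 37 °C. Lysate (40 μg protein) immunoblotted for phospho-JNK, p54 and p46 summed, normalised to basal (100%). EC50 from nonlinear regression; n = 3–5 separate cultures.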

[3] = target: T1, c-Jun N-terminal kinase, JNK; experiment: Increase of JNK phosphorylation in U50488 treated HEK293 cells expressing GFP tagged kappa opioid receptor relative to U50,488; format: cell-based
[4] = tested on: Mus musculus; experiment: Inhibition of U50488-induced analgesic activity against C57BL/6 mouse assessed as tail withdrawal latency at 10 mg/kg, ip after 2 days; format: functional, organism-based; set-up: dose 10 mg/kg
Outline: (§1)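 Male C57Bl/6 mice, 20–30 g. Single 10 mg/kg i.p. dose or saline. At set days, U50,488 15 mg/kg i.p. was given and tail-withdrawal latency from 52 ± 1 °C water measured 30 min later, 15 s cut-off. One-way ANOVA with Bonferroni post hoc test.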

[5] = tested on: Mus musculus; experiment: Inhibition of U50488-induced analgesic activity against C57BL/6 mouse assessed as tail withdrawal latency at 10 mg/kg, ip; format: functional, organism-based; set-up: dose 10 mg/kg; outline: as §1
[6] = target: T1, c-Jun N-terminal kinase, JNK; experiment: Increase of JNK phosphorylation in U50488 treated untransfected HEK293 cells at 100 uM after 15 mins; format: cell-based
[7] = target: T1, c-Jun N-terminal kinase, JNK; experiment: Increase of U50488-induced JNK phosphorylation in untransfected HEK293 cells at 50 uM after 15 mins; format: cell-based
[8] = tested on: Mus musculus; experiment: Inhibition of U50488-induced analgesic activity against C57BL/6 mouse assessed as tail withdrawal latency at 10 mg/kg, ip for 14 days; format: functional, organism-based; set-up: dose 10 mg/kg; outline: as §1
[9] = target: T1, c-Jun N-terminal kinase, JNK; experiment: Increase of JNK phosphorylation in U50488 treated untransfected HEK293 cells at 10 uM after 1 hr; format: cell-based
Outline: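 Untransfected HEK293 cells grown without G418, serum-starved 18 h, then ligand 10 μM for 1 h at 37 °C. Phospho-JNK immunoblot quantified as % of basal untreated control, n = 3–7.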

[10] = tested on: Mus musculus; experiment: Inhibition of U50488-induced analgesic activity against C57BL/6 mouse assessed as tail withdrawal latency at 10 mg/kg, ip upto 21 days; format: functional, organism-based; set-up: dose 10 mg/kg; outline: as §1
[11] = tested on: Mus musculus; experiment: Inhibition of U50488-induced analgesic activity against C57BL/6 mouse assessed as tail withdrawal latency at 10 mg/kg, ip after 28 days; format: functional, organism-based; set-up: dose 10 mg/kg; outline: as §1
[12] = target: Kappa-type opioid receptor (Mus musculus, UniProt P33534); experiment: Displacement of [3H]U69,593 from kappa opioid receptor in mouse brain tissue
Sequence of Kappa-type opioid receptor (P33534 whole entry): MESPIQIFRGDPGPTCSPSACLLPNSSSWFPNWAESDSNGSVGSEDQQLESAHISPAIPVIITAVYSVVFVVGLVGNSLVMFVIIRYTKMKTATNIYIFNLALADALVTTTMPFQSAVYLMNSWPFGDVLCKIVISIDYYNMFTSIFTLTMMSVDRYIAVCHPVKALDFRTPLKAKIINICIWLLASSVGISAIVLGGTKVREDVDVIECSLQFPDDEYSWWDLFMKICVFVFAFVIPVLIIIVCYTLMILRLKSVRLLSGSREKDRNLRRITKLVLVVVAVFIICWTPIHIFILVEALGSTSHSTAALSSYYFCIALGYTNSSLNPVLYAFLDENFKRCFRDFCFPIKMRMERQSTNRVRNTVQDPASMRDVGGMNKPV

[13] = tested on: Mus musculus; experiment: Increase of JNK phosphorylation in mouse spinal cord at 10 mg/kg, ip after 1 hr; format: organism-based; set-up: dose 10 mg/kg
Outline: (§2)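 C57Bl/6 mice (wild type; KOR−/− as control) given 10 mg/kg i.p. Spinal cord and striatum dissected 60 min later and Dounce-homogenised in lysis buffer with phosphatase and protease inhibitors. Phospho-JNK immunoblot expressed as % of basal untreated control.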

[14] = tested on: Mus musculus; experiment: Increase of JNK phosphorylation in mouse striatum at 10 mg/kg, ip after 1 hr; format: organism-based; set-up: dose 10 mg/kg; outline: as §2
[15] = target: T1, c-Jun N-terminal kinase, JNK; experiment: Increase in JNK phosphorylation in pertussis toxin treated HEK293 cells expressing GFP tagged kappa opioid receptor at 10 uM after 1 hr; format: cell-based
Outline: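 KOR-GFP HEK293 cells serum-starved, pretreated with pertussis toxin 200 ng/ml for 18 h at 37 °C, then ligand 10 μM for 1 h at 37 °C. Phospho-JNK p54/p46 read by infrared immunoblot with β-actin loading control. Expressed as % basal, n = 3–4; Student's t test.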

[16] = tested on: Mus musculus; experiment: Reversal of inhibition of U50488-induced analgesic activity against C57BL/6 mouse assessed as tail withdrawal latency at 10 mg/kg, ip after 8 days in presence of SP600125; format: functional, organism-based; set-up: dose 10 mg/kg
Outline: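 Wild-type mice given SP600125 30 mg/kg i.p. (vehicle 5% […]/20% Cremophor EL/75% saline) 24 h and 30 min before 10 mg/kg i.p. test drug. Day 7–8: U50,488 25 mg/kg i.p. challenge, then tail-flick latency in 52 °C water, 15 s cut-off.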

Structure (SMILES): Oc1c2ccccc2c2c3c(cccc13)N=N2
- Activity [1]: inactive

Structure (SMILES): CC(C)C[C@H](NC(=O)[C@H](Cc1ccccc1)NC(=O)CNC(=O)CNC(=O)[C@@H](N)Cc1ccc(O)cc1)C(=O)N[C@@H](CCCNC(=N)N)C(=O)N[C@@H](CCCNC(=N)N)C(=O)N[C@@H](CCC(N)=O)C(=O)N[C@@H](Cc1ccccc1)C(=O)N[C@@H](CCCCN)C(=O)N[C@H](C(=O)N[C@H](C(=O)N[C@H](C(=O)O)[C@@H](C)O)C(C)C)C(C)C [DYNORPHIN B]
- EC50 [2]: 87 nM
- Intrinsic activity [3]: 0.61

Structure (SMILES): C=CCN1CC[C@]23c4c5ccc(O)c4O[C@H]2C(=O)CC[C@@]3(O)[C@H]1C5
- Activity [4]: inactive
- Activity [5]: Active

Structure (SMILES): COc1ccc(C[C@H]2NC[C@H](O)[C@H]2OC(C)=O)cc1
- Activity [6]: Active
- Activity [7]: Active

Structure (SMILES): CO[C@@]12CC[C@@]3(C[C@@H]1[C@](C)(O)C(C)(C)C)[C@H]1Cc4ccc(O)c5c4[C@@]3(CCN1CC1CC1)[C@H]2O5
- Activity [2]: inactive
- Intrinsic activity [3]: inactive

Structure (SMILES): CC(C)[C@@H](CN1CC[C@@](C)(c2cccc(O)c2)[C@@H](C)C1)NC(=O)[C@H]1Cc2ccc(O)cc2CN1 [JDTIC]
- Activity [8]: Active
- EC50 [2]: 5 nM
- Activity [9]: inactive
- Intrinsic activity [3]: 0.57

Structure (SMILES): Oc1ccc2c3c1O[C@H]1c4[nH]c5c(c4C[C@@]4(O)[C@@H](C2)N(CC2CC2)CC[C@]314)C[C@@]1(O)[C@H]2Cc3ccc(O)c4c3[C@@]1(CCN2CC1CC1)[C@H]5O4 [NORBINALTORPHIMINE]
- Activity [10]: Active
- Activity [11]: inactive
- Kd [12]: 1.65 nM
- EC50 [2]: 158 nM
- Activity [9]: inactive
- Activity [13]: Active
- Activity [14]: Active
- Activity [15]: inactive
- Intrinsic activity [3]: 0.84
- Activity [16]: Active

Structure (SMILES): N=C(N)Nc1ccc2[nH]c3c(c2c1)C[C@@]1(O)[C@H]2Cc4ccc(O)c5c4[C@@]1(CCN2CC1CC1)[C@H]3O5
- Activity [10]: Active
- Activity [9]: inactive
